Experimental data: ChEMBL document CHEMBL2417544, “Design, synthesis and biological evaluation of azithromycin glycosyl derivatives as potential antibacterial agents” (2013)
Values after ≈ are worked out from the molar mass of the structure shown.

Columns and labels:
Format in all cases: functional
Staphylococcus aureus [1] = assay: Antibacterial activity against Staphylococcus aureus ATCC 25923 by standard dilution assay
In short: (§1)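 Broth dilution MIC per NCCLS guidance. Compounds dissolved in DMSO, serially diluted in growth medium, inoculated and incubated at 35 °C. MIC80 read as the first well with about 80% less growth than the drug-free well. Erythromycin and azithromycin were run as positive controls. Each test was done three times, and values are means of the replicates.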

Streptococcus pneumoniae [2] = assay: Antibacterial activity against Streptococcus pneumoniae 746 by standard dilution assay
In short: (§2)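 Broth dilution MIC per NCCLS guidance. Compounds dissolved in DMSO, serially diluted in growth medium, inoculated and incubated at 35 °C. MIC80 taken as the first well showing roughly 80% less growth than the drug-free well. Each test run three times; values are means of replicates.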

Staphylococcus aureus [3] = assay: Antibacterial activity against methicillin-resistant Staphylococcus aureus MRSA-1 by standard dilution assay; in short: as §1
Streptococcus pyogenes = assay: Antibacterial activity against Streptococcus pyogenes 447 by standard dilution assay; in short: as §2
Streptococcus pneumoniae [4] = assay: Ratio of azithromycin MIC80 to compound MIC80 for Streptococcus pneumoniae 943
In short: (§3)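 Ratio of the reference macrolide's MIC80 (azithromycin or erythromycin A, tested in parallel) to the compound's MIC80. Both come from the same NCCLS broth dilution run: DMSO stocks serially diluted in medium, inoculated, 35 °C. MIC80 is the first well with about 80% lower growth than the drug-free control. Triplicate tests, means used.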

Streptococcus pneumoniae [5] = assay: Antibacterial activity against Streptococcus pneumoniae 943 by standard dilution assay; in short: as §2
Staphylococcus aureus [6] = assay: Antibacterial activity against methicillin-susceptible Staphylococcus aureus MSSA-1 by standard dilution assay; in short: as §1
Staphylococcus aureus [7] = assay: Ratio of erythromycin A MIC80 to compound MIC80 for methicillin-susceptible Staphylococcus aureus MSSA-1; in short: as §3
Escherichia coli [8] = assay: Antibacterial activity against Escherichia coli ATCC 25922 by standard dilution assay; in short: as §2
Escherichia coli [9] = assay: Antibacterial activity against Escherichia coli 236 by standard dilution assay; in short: as §2
Streptococcus pneumoniae [10] = assay: Ratio of erythromycin A MIC80 to compound MIC80 for Streptococcus pneumoniae 943; in short: as §3
Streptococcus pneumoniae [11] = assay: Ratio of erythromycin A MIC80 to compound MIC80 for Streptococcus pneumoniae 746; in short: as §3

SMILES | MIC80 (Staphylococcus aureus [1]) [µg/mL] | MIC80 (Streptococcus pneumoniae [2]) [µg/mL] | MIC80 (Staphylococcus aureus [3]) [µg/mL] | MIC80 (Streptococcus pyogenes) [µg/mL] | Ratio (Streptococcus pneumoniae [4]) | MIC80 (Streptococcus pneumoniae [5]) [µg/mL] | MIC80 (Staphylococcus aureus [6]) [µg/mL] | Ratio (Staphylococcus aureus [7]) | MIC80 (Escherichia coli [8]) [µg/mL] | MIC80 (Escherichia coli [9]) [µg/mL] | Ratio (Streptococcus pneumoniae [10]) | Ratio (Streptococcus pneumoniae [11])
CC[C@H]1OC(=O)[C@H](C)[C@@H](O[C@H]2C[C@@](C)(OC)[C@@H](OC(=O)NCCO[C@@H]3O[C@H](CO)[C@@H](O)[C@H](O)[C@H]3O)[C@H](C)O2)[C@H](C)[C@@H](O[C@@H]2O[C@H](C)C[C@H](N(C)C)[C@H]2O)[C@](C)(O)C[C@@H](C)CN(C)[C@H](C)[C@H]2OC(=O)O[C@@]21C | 8 (≈ 7.81 µM) | 2 (≈ 1.95 µM) | 16 (≈ 15.6 µM) | 16 (≈ 15.6 µM) | 4 | 1 (≈ 0.976 µM) | 2 (≈ 1.95 µM) | 8 | 128 (≈ 125 µM) | 64 (≈ 62.5 µM) | 8 | 8
CC[C@H]1OC(=O)[C@H](C)[C@@H](O[C@H]2C[C@@](C)(OC)[C@@H](OC(=O)NCCO[C@@H]3O[C@H](CO)[C@H](O)[C@H](O)[C@H]3O)[C@H](C)O2)[C@H](C)[C@@H](O[C@@H]2O[C@H](C)C[C@H](N(C)C)[C@H]2O)[C@](C)(O)C[C@@H](C)CN(C)[C@H](C)[C@H]2OC(=O)O[C@@]21C | 32 (≈ 31.2 µM) | 2 (≈ 1.95 µM) | 32 (≈ 31.2 µM) | 64 (≈ 62.5 µM) | 4 | 1 (≈ 0.976 µM) | 4 (≈ 3.91 µM) |  | 128 (≈ 125 µM) | 128 (≈ 125 µM) | 8 | 8
CC[C@H]1OC(=O)[C@H](C)[C@@H](O[C@H]2C[C@@](C)(OC)[C@@H](OC(=O)NCCO[C@@H]3O[C@H](CO)[C@@H](O)[C@H](O)[C@@H]3O)[C@H](C)O2)[C@H](C)[C@@H](O[C@@H]2O[C@H](C)C[C@H](N(C)C)[C@H]2O)[C@](C)(O)C[C@@H](C)CN(C)[C@H](C)[C@H]2OC(=O)O[C@@]21C | 8 (≈ 7.81 µM) | 4 (≈ 3.91 µM) | 8 (≈ 7.81 µM) | 32 (≈ 31.2 µM) |  | 4 (≈ 3.91 µM) | 8 (≈ 7.81 µM) |  | 128 (≈ 125 µM) | 64 (≈ 62.5 µM) |  | 
CC[C@H]1OC(=O)[C@H](C)[C@@H](O[C@H]2C[C@@](C)(OC)[C@@H](OC(=O)NCCO[C@@H]3OC[C@@H](O)[C@H](O)[C@H]3O)[C@H](C)O2)[C@H](C)[C@@H](O[C@@H]2O[C@H](C)C[C@H](N(C)C)[C@H]2O)[C@](C)(O)C[C@@H](C)CN(C)[C@H](C)[C@H]2OC(=O)O[C@@]21C | 8 (≈ 8.05 µM) | 4 (≈ 4.02 µM) | 16 (≈ 16.1 µM) | 16 (≈ 16.1 µM) |  | 2 (≈ 2.01 µM) | 16 (≈ 16.1 µM) |  | 256 (≈ 257 µM) | 64 (≈ 64.4 µM) |  | 
CC[C@H]1OC(=O)[C@H](C)[C@@H](O[C@H]2C[C@@](C)(OC)[C@@H](OC(=O)NCCO[C@@H]3O[C@H](CO)[C@@H](O)[C@H]3O)[C@H](C)O2)[C@H](C)[C@@H](O[C@@H]2O[C@H](C)C[C@H](N(C)C)[C@H]2O)[C@](C)(O)C[C@@H](C)CN(C)[C@H](C)[C@H]2OC(=O)O[C@@]21C | 4 (≈ 4.02 µM) | 8 (≈ 8.05 µM) | 8 (≈ 8.05 µM) | 64 (≈ 64.4 µM) |  | 4 (≈ 4.02 µM) | 8 (≈ 8.05 µM) |  | 128 (≈ 129 µM) | 64 (≈ 64.4 µM) |  | 
CC[C@H]1OC(=O)[C@H](C)[C@@H](O[C@H]2C[C@@](C)(OC)[C@@H](OC(=O)NCCO[C@@H]3O[C@@H](C)[C@H](O)[C@@H](O)[C@H]3O)[C@H](C)O2)[C@H](C)[C@@H](O[C@@H]2O[C@H](C)C[C@H](N(C)C)[C@H]2O)[C@](C)(O)C[C@@H](C)CN(C)[C@H](C)[C@H]2OC(=O)O[C@@]21C | 16 (≈ 15.9 µM) | 8 (≈ 7.93 µM) | 8 (≈ 7.93 µM) | 64 (≈ 63.5 µM) |  | 4 (≈ 3.97 µM) | 2 (≈ 1.98 µM) | 8 | 128 (≈ 127 µM) | 128 (≈ 127 µM) |  | 
CC[C@H]1OC(=O)[C@H](C)[C@@H](O[C@H]2C[C@@](C)(OC)[C@@H](OC(=O)NCCO[C@@H]3O[C@H](CO)[C@@H](O[C@H]4O[C@H](CO)[C@@H](O)[C@H](O)[C@H]4O)[C@H](O)[C@H]3O)[C@H](C)O2)[C@H](C)[C@@H](O[C@@H]2O[C@H](C)C[C@H](N(C)C)[C@H]2O)[C@](C)(O)C[C@@H](C)CN(C)[C@H](C)[C@H]2OC(=O)O[C@@]21C | 32 (≈ 27 µM) | 16 (≈ 13.5 µM) | 16 (≈ 13.5 µM) | 32 (≈ 27 µM) |  | 8 (≈ 6.74 µM) | 16 (≈ 13.5 µM) |  | 256 (≈ 216 µM) | 128 (≈ 108 µM) |  | 
CC[C@H]1OC(=O)[C@H](C)[C@@H](O[C@H]2C[C@@](C)(OC)[C@@H](OC(=O)NCCO[C@@H]3O[C@H](CO)[C@@H](O[C@@H]4O[C@H](CO)[C@@H](O)[C@H](O)[C@H]4O)[C@H](O)[C@H]3O)[C@H](C)O2)[C@H](C)[C@@H](O[C@@H]2O[C@H](C)C[C@H](N(C)C)[C@H]2O)[C@](C)(O)C[C@@H](C)CN(C)[C@H](C)[C@H]2OC(=O)O[C@@]21C | 16 (≈ 13.5 µM) | 16 (≈ 13.5 µM) | 32 (≈ 27 µM) | 64 (≈ 53.9 µM) |  | 8 (≈ 6.74 µM) | 32 (≈ 27 µM) |  | 256 (≈ 216 µM) | 128 (≈ 108 µM) |  | 
CC[C@H]1OC(=O)[C@H](C)[C@@H](O[C@H]2C[C@@](C)(OC)[C@@H](O)[C@H](C)O2)[C@H](C)[C@@H](O[C@@H]2O[C@H](C)C[C@H](N(C)C)[C@H]2O)[C@](C)(O)C[C@@H](C)CN(C)[C@H](C)[C@@H](O)[C@]1(C)O [AZITHROMYCIN] | 16 (≈ 21.4 µM) | 8 (≈ 10.7 µM) | 16 (≈ 21.4 µM) | 32 (≈ 42.7 µM) |  | 4 (≈ 5.34 µM) | 2 (≈ 2.67 µM) |  | 256 (≈ 342 µM) | 256 (≈ 342 µM) |  | 
CC[C@H]1OC(=O)[C@H](C)[C@@H](O[C@H]2C[C@@](C)(OC)[C@@H](O)[C@H](C)O2)[C@H](C)[C@@H](O[C@@H]2O[C@H](C)C[C@H](N(C)C)[C@H]2O)[C@](C)(O)C[C@@H](C)C(=O)[C@H](C)[C@@H](O)[C@]1(C)O [ERYTHROMYCIN] | 16 (≈ 21.8 µM) | 16 (≈ 21.8 µM) | 16 (≈ 21.8 µM) | 32 (≈ 43.6 µM) |  | 8 (≈ 10.9 µM) | 16 (≈ 21.8 µM) |  | 256 (≈ 349 µM) | 256 (≈ 349 µM) |  | 
